Results from ChEMBL document CHEMBL4402600, “Discovery of a Dual Tubulin Polymerization and Cell Division Cycle 20 Homologue Inhibitor via Structural Modification on Apcin” (J Med Chem, 2020).
pIC50: −log10 of the molar value.

Assays:
Type in all cases: functional, cell-based
HepG2 = experiment: Cytotoxicity in human HepG2 cells assessed as reduction in cell viability incubated for 48 hrs by MTT assay; details: HepG2, 48 h
Procedure, shortened: (§1)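 Cells grown at 37°C, 5% CO₂ (HepG2, OVCAR-3, Caov-3 in DMEM + 10% FBS; A549, HeLa, A375, MCF-7 in RPMI 1640 + 10% FBS). Seeded at 4-5×10³/well in triplicate, adhered overnight, exposed to 0.03–300 μM (DMSO <0.1%) for 48 h. MTT added for 4 h, formazan dissolved in DMSO, absorbance read. IC50 from dose–response curves, mean ± SD of at least three independent experiments.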

A549 = experiment: Cytotoxicity in human A549 cells assessed as reduction in cell viability incubated for 48 hrs by MTT assay; details: A549, 48 h; procedure, shortened: as §1
MCF7 = experiment: Cytotoxicity in human MCF7 cells assessed as reduction in cell viability incubated for 48 hrs by MTT assay; details: MCF7, 48 h; procedure, shortened: as §1
HeLa = experiment: Cytotoxicity in human HeLa cells assessed as reduction in cell viability incubated for 48 hrs by MTT assay; procedure, shortened: as §1
OVCAR-3 = experiment: Cytotoxicity in human OVCAR3 cells assessed as reduction in cell viability incubated for 48 hrs by MTT assay; details: OVCAR-3, 48 h; procedure, shortened: as §1
A-375 = experiment: Cytotoxicity in human A375 cells assessed as reduction in cell viability incubated for 48 hrs by MTT assay; details: A-375, 48 h; procedure, shortened: as §1
Caov-3 cell line = experiment: Cytotoxicity in human Caov3 cells assessed as reduction in cell viability incubated for 48 hrs by MTT assay; details: Caov-3, 48 h; procedure, shortened: as §1

Row | Structure (SMILES) | pIC50 (HepG2) | pIC50 (A549) | pIC50 (MCF7) | pIC50 (HeLa) | pIC50 (OVCAR-3) | pIC50 (A-375) | pIC50 (Caov-3 cell line)
1 | Cc1ncc([N+](=O)[O-])n1CCOC(=O)NC(n1cnc2c(N)ncnc21)C(Cl)(Cl)Cl (configuration not stated) | < 3.52 | < 3.52 | < 3.52 | < 3.52 | < 3.52 | 3.74 | < 3.52
2 | Cc1ncc([N+](=O)[O-])n1CCOC(=O)NC(n1cnc2c(N)nc(N)nc21)C(Cl)(Cl)Cl (configuration not stated) | 4.71 | < 3.52 | < 3.52 | 3.92 | < 3.52 | 3.77 | < 3.52
3 | Cc1ncc([N+](=O)[O-])n1CCOC(=O)NC(n1cnc2c(Cl)ncnc21)C(Cl)(Cl)Cl (configuration not stated) | < 3.52 | < 3.52 | < 3.52 | < 3.52 | < 3.52 | < 3.52 | < 3.52
4 | Nc1ncnc2c1cnn2C(NC(=O)OCCN1CCOCC1)C(Cl)(Cl)Cl (configuration not stated) | 4.71 | 4.87 | 4.71 | > 5.00 | 6.10 | 5.92 | 6.00
5 | O=C(NC(Nc1ncnc2c1cnn2C(NC(=O)OCCc1ccccn1)C(Cl)(Cl)Cl)C(Cl)(Cl)Cl)OCCc1ccccn1 (configuration not stated) | 4.09 | 4.27 | 3.79 | 3.96 | < 3.52 | < 3.52 | 3.83
6 | O=C(NC(n1ncc2c(O)ncnc21)C(Cl)(Cl)Cl)OCCc1ccccn1 (configuration not stated) | 3.57 | < 3.52 | < 3.52 | < 3.52 | < 3.52 | < 3.52 | < 3.52
7 | Cc1ncc([N+](=O)[O-])n1CCOC(=O)NC(n1cnc2c(Cl)nc(N)nc21)C(Cl)(Cl)Cl (configuration not stated) | < 3.52 | < 3.52 | < 3.52 | 4.24 | < 3.52 | < 3.52 | < 3.52
8 | Cc1ncc([N+](=O)[O-])n1CCOC(=O)NC(n1cnc2c(Cl)nc(F)nc21)C(Cl)(Cl)Cl (configuration not stated) | 4.26 | < 3.52 | 4.21 | < 3.52 | < 3.52 | 3.92 | < 3.52
9 | Cn1c([N+](=O)[O-])cnc1COC(=O)NC(n1cnc2c(N)nc(Cl)nc21)C(Cl)(Cl)Cl (configuration not stated) | 4.36 | 4.21 | 4.27 | 4.29 | 4.15 | 5.92 | 4.19
10 | Cc1ncc([N+](=O)[O-])n1CCOC(=O)NC(Nc1ccc2ccccc2n1)C(Cl)(Cl)Cl (configuration not stated) | 4.64 | 4.32 | 4.00 | 5.04 | 4.05 | 4.85 | 4.14
11 | Cc1ncc([N+](=O)[O-])n1CCOC(=O)NC(Nc1nc(Cl)c(N)c(Cl)n1)C(Cl)(Cl)Cl (configuration not stated) | 4.59 | 4.50 | 4.69 | 4.76 | 4.68 | 4.85 | 4.72
12 | Cc1ccnc(NC(NC(=O)OCCn2c([N+](=O)[O-])cnc2C)C(Cl)(Cl)Cl)n1 (configuration not stated) | 4.51 | 4.56 | 3.82 | 4.02 | 3.78 | 4.43 | 3.81
13 | Nc1nc(N)c2ncn(C(NC(=O)OCCN3CCOCC3)C(Cl)(Cl)Cl)c2n1 (configuration not stated) | 5.07 | 4.33 | 3.90 | 4.32 | 4.94 | 4.02 | 4.98
14 | Nc1nc(Cl)nc2c1ncn2C(NC(=O)OCc1ccccc1)C(Cl)(Cl)Cl (configuration not stated) | < 3.52 | 4.11 | 3.86 | < 3.52 | 4.42 | < 3.52 | 4.19
15 | Cc1ncc([N+](=O)[O-])n1CCOC(=O)NC(Nc1nccc2ccccc12)C(Cl)(Cl)Cl (configuration not stated) | 4.33 | < 3.52 | < 3.52 | < 3.52 | 4.21 | 4.43 | 4.09
16 | Nc1nc(F)nc2c1ncn2C(NC(=O)OCCc1ccccn1)C(Cl)(Cl)Cl (configuration not stated) | 6.00 | 5.46 | 6.00 | 5.52 | 6.10 | 6.40 | 5.96
17 | CC(=O)Nc1nc2c(ncn2C(NC(=O)OCCn2c([N+](=O)[O-])cnc2C)C(Cl)(Cl)Cl)c(=O)[nH]1 (configuration not stated) | < 3.52 | < 3.52 | < 3.52 | < 3.52 | < 3.52 | < 3.52 | < 3.52
18 | Cc1ncc([N+](=O)[O-])n1CCOC(=O)NC(n1cnc2c(OCc3ccccc3)nc(N)nc21)C(Cl)(Cl)Cl (configuration not stated) | 4.15 | 3.83 | 4.05 | < 3.52 | < 3.52 | < 3.52 | < 3.52
19 | Cc1ncc([N+](=O)[O-])n1CCOC(=O)NC(Nc1nc(Cl)cc(Cl)n1)C(Cl)(Cl)Cl (configuration not stated) | 4.63 | 4.31 | 4.49 | 4.81 | 4.77 | 5.09 | 4.65
20 | Cc1ncc([N+](=O)[O-])n1CCOC(=O)NC(n1cnc2c(N)nc(Cl)nc21)C(Cl)(Cl)Cl (configuration not stated) | 5.14 | 3.80 | < 3.52 | 3.66 | 3.88 | 3.61 | 3.84
21 | CCOC(=O)NC(n1cnc2c(N)nc(F)nc21)C(Cl)(Cl)Cl (configuration not stated) | 5.85 | 6.30 | 6.10 | 6.05 | 6.30 | 5.74 | 6.22
22 | Cn1c([N+](=O)[O-])cnc1COC(=O)NC(n1cnc2c(N)nc(F)nc21)C(Cl)(Cl)Cl (configuration not stated) | 5.42 | 6.30 | 5.82 | 6.70 | 6.22 | 5.57 | 6.52
23 | Cc1ncc([N+](=O)[O-])n1CCOC(=O)NC(n1cnc2ccccc21)C(Cl)(Cl)Cl (configuration not stated) | < 3.52 | < 3.52 | < 3.52 | 3.67 | < 3.52 | < 3.52 | < 3.52
24 | Cc1ncc([N+](=O)[O-])n1CCOC(=O)NC(n1cnc2c(N(C)C)ncnc21)C(Cl)(Cl)Cl (configuration not stated) | < 3.52 | 3.72 | < 3.52 | 3.80 | < 3.52 | 4.56 | 3.58
25 | Cc1ncc([N+](=O)[O-])n1CCOC(=O)NC(n1cnc2c(Cl)nc(Cl)nc21)C(Cl)(Cl)Cl (configuration not stated) | 4.26 | 4.14 | 3.66 | 3.85 | 3.79 | 4.16 | 3.65
26 | Cc1ncc([N+](=O)[O-])n1CCOC(=O)NC(Nc1cc2ccccc2cn1)C(Cl)(Cl)Cl (configuration not stated) | 4.59 | 4.07 | 3.85 | 4.41 | 3.96 | 4.90 | 4.02
